From ChEMBL document CHEMBL4261600 (Eur J Med Chem, 2018)

What was measured:
[1] = target: Mitogen-activated protein kinase 3 (Homo sapiens) (UniProt P27361); experiment: Binding affinity to wild-type human full length ERK1 (M1 to P379 residues) expressed in bacterial expression system assessed as remaining unbound target protein level at 1000 nM by Kinomescan method relative to control
Summary of the method: (§1)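 Single-point competition binding screen across a panel of 468 kinases and mutants, with the inhibitor at 1 μM. Binding is read out as percent of a DMSO control, and targets below 1 percent control were classed as strong binders.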

[2] = target: Serine/threonine-protein kinase SIK1 (Homo sapiens) (UniProt P57059); experiment: Binding affinity to wild-type human partial length SIK (M1 to Y304 residues) expressed in bacterial expression system assessed as remaining unbound target protein level at 1000 nM by Kinomescan method relative to control
[3] = AUC (0 to t) in beagle dog at 2 mg/kg, iv by LC-MS/MS analysis; format: ADME, organism-based, Canis lupus familiaris; details: in vivo
Summary of the method: (§2)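 Non-compartmental PK. Male SD rats 190-210 g, mice and beagle dogs acclimatized one week, fasted 12 h with water, split into iv and po groups (mice 48, rats 6, dogs 6). iv 3/3/2 mg/kg (mice/rats/dogs); po 10/20/10 mg/kg; vehicle DMSO in 5% glucose water. Blood at 2 or 5 to 720 min; plasma protein-precipitated with methanol, caffeine internal standard, LC-MS/MS.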

[4] = target: Serine/threonine-protein kinase PAK 5 (Homo sapiens) (UniProt Q9P286); experiment: Binding affinity to wild-type human partial length PAK7 (Y400 to H719 residues) expressed in bacterial expression system assessed as remaining unbound target protein level at 1000 nM by Kinomescan method relative to control
[5] = target: Tyrosine-protein kinase Tec (Homo sapiens) (UniProt P42680); experiment: Binding affinity to wild-type human partial length TEC (L341 to D620 residues) expressed in bacterial expression system assessed as remaining unbound target protein level at 1000 nM by Kinomescan method relative to control
Sequence of Tyrosine-protein kinase Tec (Homo sapiens) (P42680 whole entry, the tested form may be a part): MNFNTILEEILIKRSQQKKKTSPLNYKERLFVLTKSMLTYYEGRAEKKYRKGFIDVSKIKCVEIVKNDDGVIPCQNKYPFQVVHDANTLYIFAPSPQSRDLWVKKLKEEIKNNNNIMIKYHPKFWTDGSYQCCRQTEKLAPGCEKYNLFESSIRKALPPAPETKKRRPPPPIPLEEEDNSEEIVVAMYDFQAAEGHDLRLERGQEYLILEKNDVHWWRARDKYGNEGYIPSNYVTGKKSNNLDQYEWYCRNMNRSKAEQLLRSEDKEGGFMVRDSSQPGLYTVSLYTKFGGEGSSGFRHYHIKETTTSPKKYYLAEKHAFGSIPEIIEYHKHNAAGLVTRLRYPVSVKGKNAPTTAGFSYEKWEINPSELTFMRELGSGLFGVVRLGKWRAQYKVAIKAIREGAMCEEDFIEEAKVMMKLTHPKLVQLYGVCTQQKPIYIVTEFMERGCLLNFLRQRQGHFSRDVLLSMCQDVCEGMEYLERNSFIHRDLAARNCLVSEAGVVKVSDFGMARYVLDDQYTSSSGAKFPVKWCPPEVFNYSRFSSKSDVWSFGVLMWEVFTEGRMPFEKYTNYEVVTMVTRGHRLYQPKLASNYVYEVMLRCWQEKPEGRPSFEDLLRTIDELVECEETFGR

[6] = AUC (0 to t) in mouse at 10 mg/kg, po by LC-MS/MS analysis; format: ADME, organism-based; details: in vivo; summary of the method: as §2
[7] = target: Serine/threonine-protein kinase Sgk1 (Homo sapiens) (UniProt O00141); experiment: Binding affinity to wild-type human partial length SGK (I60 to L431 residues) expressed in mammalian expression system assessed as remaining unbound target protein level at 1000 nM by Kinomescan method relative to control
Sequence of Serine/threonine-protein kinase Sgk1 (Homo sapiens) (O00141 whole entry, the tested form may be a part): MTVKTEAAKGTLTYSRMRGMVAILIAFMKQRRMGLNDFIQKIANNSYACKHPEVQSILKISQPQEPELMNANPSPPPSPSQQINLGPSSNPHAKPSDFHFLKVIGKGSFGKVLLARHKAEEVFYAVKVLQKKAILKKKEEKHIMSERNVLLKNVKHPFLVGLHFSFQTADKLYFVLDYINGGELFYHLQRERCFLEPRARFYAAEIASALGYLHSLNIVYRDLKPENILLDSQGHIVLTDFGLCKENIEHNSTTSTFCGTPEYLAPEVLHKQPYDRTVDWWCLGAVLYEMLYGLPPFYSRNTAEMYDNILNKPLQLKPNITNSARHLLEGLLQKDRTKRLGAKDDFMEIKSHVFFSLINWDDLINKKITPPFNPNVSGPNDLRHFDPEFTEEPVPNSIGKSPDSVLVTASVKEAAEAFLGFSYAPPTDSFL

HL-60 = experiment: Antiproliferative activity against human HL60 cells after 72 hrs by Celltiter-Glo assay; format: functional; details: HL-60, 72 h
Summary of the method: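 Cells seeded at 3000/well in 96-well plates, exposed to serially diluted compound for 72 h at 37 °C, 5% CO2. Viability read by CellTiter-Glo luminescence and normalized to DMSO control. GI50 derived from curve fit, mean of three independent measurements. Culture media: DMEM/10% FBS for adherent lines; IMDM for MV4-11 and MEC-1/2; RPMI 1640 for suspension lines and CHL.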

[8] = target: Vascular endothelial growth factor receptor 2 (Homo sapiens, UniProt P35968); experiment: Binding affinity to wild-type human partial length VEGFR2 (R787 to P1253 residues) expressed in mammalian expression system assessed as remaining unbound target protein level at 1000 nM by Kinomescan method relative to control; details: read-out: Activity
Sequence of Vascular endothelial growth factor receptor 2 (P35968 whole entry, the tested form may be a part): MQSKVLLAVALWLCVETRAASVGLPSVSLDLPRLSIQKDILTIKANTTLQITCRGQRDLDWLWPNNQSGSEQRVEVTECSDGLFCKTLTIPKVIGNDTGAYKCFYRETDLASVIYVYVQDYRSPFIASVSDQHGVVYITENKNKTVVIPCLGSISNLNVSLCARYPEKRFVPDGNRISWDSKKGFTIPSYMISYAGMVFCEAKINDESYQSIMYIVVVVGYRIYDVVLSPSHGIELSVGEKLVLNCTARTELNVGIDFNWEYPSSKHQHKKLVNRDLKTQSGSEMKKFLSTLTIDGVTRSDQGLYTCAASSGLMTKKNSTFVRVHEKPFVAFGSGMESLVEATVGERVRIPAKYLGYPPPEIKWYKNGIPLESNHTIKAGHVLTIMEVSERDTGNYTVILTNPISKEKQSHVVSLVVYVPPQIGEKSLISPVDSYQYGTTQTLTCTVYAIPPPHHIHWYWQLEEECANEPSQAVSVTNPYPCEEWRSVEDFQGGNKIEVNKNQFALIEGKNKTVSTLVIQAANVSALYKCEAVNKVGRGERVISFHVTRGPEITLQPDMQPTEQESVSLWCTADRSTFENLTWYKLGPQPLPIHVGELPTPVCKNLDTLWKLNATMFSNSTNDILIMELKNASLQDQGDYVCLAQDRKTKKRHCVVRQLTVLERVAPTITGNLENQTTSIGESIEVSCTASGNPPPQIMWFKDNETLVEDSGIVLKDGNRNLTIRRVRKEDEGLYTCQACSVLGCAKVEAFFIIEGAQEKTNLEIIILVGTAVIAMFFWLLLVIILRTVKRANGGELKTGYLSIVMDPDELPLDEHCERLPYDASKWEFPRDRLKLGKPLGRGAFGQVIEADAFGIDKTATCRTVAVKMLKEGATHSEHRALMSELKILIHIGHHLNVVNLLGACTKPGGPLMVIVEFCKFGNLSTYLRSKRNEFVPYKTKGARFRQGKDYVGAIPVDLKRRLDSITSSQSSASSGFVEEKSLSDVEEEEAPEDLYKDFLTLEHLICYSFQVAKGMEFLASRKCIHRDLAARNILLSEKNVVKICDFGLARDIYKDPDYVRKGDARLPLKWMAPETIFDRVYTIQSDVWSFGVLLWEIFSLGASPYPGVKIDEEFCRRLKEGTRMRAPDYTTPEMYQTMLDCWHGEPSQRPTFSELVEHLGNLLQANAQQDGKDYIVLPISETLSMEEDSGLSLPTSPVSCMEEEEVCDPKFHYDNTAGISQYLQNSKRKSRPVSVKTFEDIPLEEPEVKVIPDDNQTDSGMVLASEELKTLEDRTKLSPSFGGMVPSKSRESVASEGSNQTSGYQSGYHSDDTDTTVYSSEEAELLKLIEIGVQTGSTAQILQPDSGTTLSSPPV

[9] = target: Receptor tyrosine-protein kinase erbB-3 (Homo sapiens) (UniProt P21860); experiment: Binding affinity to wild-type human partial length ERBB3 (G684 to A987 residues) expressed in mammalian expression system assessed as remaining unbound target protein level at 1000 nM by Kinomescan method relative to control
Summary of the method: (§3)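 KINOMEscan binding panel of 468 kinases/mutants. Inhibitor was tested at a single concentration of 1 μM. Binding is reported as percent of control, defined relative to a DMSO control.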

[10] = target: Cytoplasmic tyrosine-protein kinase BMX (Homo sapiens) (UniProt P51813); experiment: Binding affinity to wild-type human full length BMX (M1 to H675 residues) expressed in bacterial expression system assessed as remaining unbound target protein level at 1000 nM by Kinomescan method relative to control; summary of the method: as §1
Sequence of Cytoplasmic tyrosine-protein kinase BMX (Homo sapiens) (P51813 whole entry, the tested form may be a part): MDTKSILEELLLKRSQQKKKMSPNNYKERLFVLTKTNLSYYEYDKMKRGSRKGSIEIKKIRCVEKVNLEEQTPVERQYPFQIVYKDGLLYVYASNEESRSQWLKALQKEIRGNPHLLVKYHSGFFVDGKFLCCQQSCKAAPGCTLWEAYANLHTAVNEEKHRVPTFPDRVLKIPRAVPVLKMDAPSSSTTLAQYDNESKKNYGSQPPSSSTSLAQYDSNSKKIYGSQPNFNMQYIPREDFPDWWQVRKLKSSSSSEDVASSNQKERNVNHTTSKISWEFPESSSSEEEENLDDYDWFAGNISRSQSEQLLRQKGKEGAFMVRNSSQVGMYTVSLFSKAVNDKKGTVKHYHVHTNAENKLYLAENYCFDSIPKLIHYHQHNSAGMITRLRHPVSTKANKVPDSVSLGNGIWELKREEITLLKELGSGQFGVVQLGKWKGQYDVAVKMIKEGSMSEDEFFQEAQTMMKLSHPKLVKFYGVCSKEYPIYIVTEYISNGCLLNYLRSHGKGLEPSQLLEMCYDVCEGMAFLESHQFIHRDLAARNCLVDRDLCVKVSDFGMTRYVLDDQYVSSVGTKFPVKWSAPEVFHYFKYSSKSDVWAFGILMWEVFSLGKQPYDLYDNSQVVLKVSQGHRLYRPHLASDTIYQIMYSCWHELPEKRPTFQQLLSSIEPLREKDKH

[11] = Tmax in mouse at 10 mg/kg, po by LC-MS/MS analysis; format: ADME, organism-based; details: in vivo
[12] = target: Phosphatidylinositol 3-kinase catalytic subunit type 3 (Homo sapiens) (UniProt Q8NEB9); experiment: Binding affinity to wild-type human partial length VPS34 (S282 to H879 residues) expressed in mammalian expression system assessed as remaining unbound target protein level at 1000 nM by Kinomescan method relative to control
[13] = target: SRSF protein kinase 2 (Homo sapiens) (UniProt P78362); experiment: Binding affinity to wild-type human full length SRPK2 (M1 to S686 residues) expressed in bacterial expression system assessed as remaining unbound target protein level at 1000 nM by Kinomescan method relative to control
Sequence of SRSF protein kinase 2 (Homo sapiens) (P78362 whole entry, looked up, the tested form may be a part): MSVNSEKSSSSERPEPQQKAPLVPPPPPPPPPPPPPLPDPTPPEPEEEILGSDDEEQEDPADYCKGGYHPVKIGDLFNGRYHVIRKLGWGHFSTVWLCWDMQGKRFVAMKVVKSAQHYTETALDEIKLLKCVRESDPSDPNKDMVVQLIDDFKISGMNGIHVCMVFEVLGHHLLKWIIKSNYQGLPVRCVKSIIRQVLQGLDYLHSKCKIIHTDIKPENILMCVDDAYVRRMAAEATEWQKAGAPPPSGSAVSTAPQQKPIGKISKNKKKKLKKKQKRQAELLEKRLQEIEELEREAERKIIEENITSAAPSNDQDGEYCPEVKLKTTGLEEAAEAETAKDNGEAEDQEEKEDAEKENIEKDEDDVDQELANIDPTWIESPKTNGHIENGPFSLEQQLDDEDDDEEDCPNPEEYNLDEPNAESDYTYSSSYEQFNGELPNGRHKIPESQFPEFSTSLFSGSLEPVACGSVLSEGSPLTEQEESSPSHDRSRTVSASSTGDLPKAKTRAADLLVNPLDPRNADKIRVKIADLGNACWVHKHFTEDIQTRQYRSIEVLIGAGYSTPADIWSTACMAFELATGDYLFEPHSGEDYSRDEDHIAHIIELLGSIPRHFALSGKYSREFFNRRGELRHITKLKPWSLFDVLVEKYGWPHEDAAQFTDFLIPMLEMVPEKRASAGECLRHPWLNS
Summary of the method: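 Profiled in a KINOMEscan binding panel with the inhibitor at a single concentration of 1 μM. Binding to each kinase was read out as percent of control, relative to a DMSO control. Strong binders were defined as those with a percent control value below 1.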

[14] = target: Tyrosine-protein kinase JAK1 (Homo sapiens) (UniProt P23458); experiment: Binding affinity to wild-type human partial length JAK1 JH1 catalytic domain (V856 to K1154 residues) expressed in bacterial expression system assessed as remaining unbound target protein level at 1000 nM by Kinomescan method relative to control; summary of the method: as §3
[15] = target: cGMP-dependent protein kinase 2 (Homo sapiens) (UniProt Q13237); experiment: Binding affinity to wild-type human partial length PRKG2 (S422 to F762 residues) expressed in mammalian expression system assessed as remaining unbound target protein level at 1000 nM by Kinomescan method relative to control
[16] = target: Discoidin domain-containing receptor 2 (Homo sapiens) (UniProt Q16832); experiment: Binding affinity to wild-type human partial length DDR2 (V555 to E855 residues) expressed in mammalian expression system assessed as remaining unbound target protein level at 1000 nM by Kinomescan method relative to control
[17] = AUC (0 to t) in Sprague-Dawley rat at 20 mg/kg, po by LC-MS/MS analysis; format: ADME, organism-based; details: in vivo; summary of the method: as §2
[18] = target: Serine/threonine-protein kinase 26 (Homo sapiens) (UniProt Q9P289); experiment: Binding affinity to wild-type human full length MST4 (M1 to P416 residues) expressed in mammalian expression system assessed as remaining unbound target protein level at 1000 nM by Kinomescan method relative to control; summary of the method: as §1
Sequence of Serine/threonine-protein kinase 26 (Homo sapiens) (Q9P289 2-416 limits assumed): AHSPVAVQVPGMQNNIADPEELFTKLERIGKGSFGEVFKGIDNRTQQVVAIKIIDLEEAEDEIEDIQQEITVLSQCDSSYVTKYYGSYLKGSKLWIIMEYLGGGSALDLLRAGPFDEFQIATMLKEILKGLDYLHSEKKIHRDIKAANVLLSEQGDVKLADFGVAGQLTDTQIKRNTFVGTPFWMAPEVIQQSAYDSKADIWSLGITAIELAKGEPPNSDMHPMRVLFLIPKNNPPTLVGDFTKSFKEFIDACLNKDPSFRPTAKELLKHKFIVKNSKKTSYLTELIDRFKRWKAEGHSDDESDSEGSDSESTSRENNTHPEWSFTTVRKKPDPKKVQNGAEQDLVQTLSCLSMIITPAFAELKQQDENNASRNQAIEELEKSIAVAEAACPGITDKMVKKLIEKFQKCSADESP

[19] = target: Mitogen-activated protein kinase kinase kinase 3 (Homo sapiens) (UniProt Q99759); experiment: Binding affinity to wild-type human partial length MAP3K3 (E320 to Y626 residues) expressed in mammalian expression system assessed as remaining unbound target protein level at 1000 nM by Kinomescan method relative to control
[20] = target: Casein kinase I isoform gamma-1 (Homo sapiens) (UniProt Q9HCP0); experiment: Binding affinity to wild-type human partial length CSNK1G1 (T15 to S353 residues) expressed in bacterial expression system assessed as remaining unbound target protein level at 1000 nM by Kinomescan method relative to control
Sequence of Casein kinase I isoform gamma-1 (Homo sapiens) (Q9HCP0 whole entry, looked up, the tested form may be a part, canonical isoform): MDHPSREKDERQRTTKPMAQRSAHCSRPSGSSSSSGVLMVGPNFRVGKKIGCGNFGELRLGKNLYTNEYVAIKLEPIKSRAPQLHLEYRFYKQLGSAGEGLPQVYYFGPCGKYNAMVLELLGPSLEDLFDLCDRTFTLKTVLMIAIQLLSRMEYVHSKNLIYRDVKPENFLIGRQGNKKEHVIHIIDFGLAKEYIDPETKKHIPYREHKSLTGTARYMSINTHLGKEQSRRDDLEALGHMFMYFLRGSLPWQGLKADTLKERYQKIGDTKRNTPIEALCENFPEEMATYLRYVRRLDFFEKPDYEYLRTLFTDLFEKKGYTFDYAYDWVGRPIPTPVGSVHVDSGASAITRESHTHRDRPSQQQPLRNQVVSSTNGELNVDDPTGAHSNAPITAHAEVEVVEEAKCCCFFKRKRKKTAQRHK
Summary of the method: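 KINOMEscan competition binding profile across a panel of 468 kinases and mutants, with the inhibitor tested at a single concentration of 1 μM. Binding is reported as percent of control, meaning signal relative to a DMSO control.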

Sequence of Mitogen-activated protein kinase 3 (Homo sapiens) (P27361 whole entry, the tested form may be a part): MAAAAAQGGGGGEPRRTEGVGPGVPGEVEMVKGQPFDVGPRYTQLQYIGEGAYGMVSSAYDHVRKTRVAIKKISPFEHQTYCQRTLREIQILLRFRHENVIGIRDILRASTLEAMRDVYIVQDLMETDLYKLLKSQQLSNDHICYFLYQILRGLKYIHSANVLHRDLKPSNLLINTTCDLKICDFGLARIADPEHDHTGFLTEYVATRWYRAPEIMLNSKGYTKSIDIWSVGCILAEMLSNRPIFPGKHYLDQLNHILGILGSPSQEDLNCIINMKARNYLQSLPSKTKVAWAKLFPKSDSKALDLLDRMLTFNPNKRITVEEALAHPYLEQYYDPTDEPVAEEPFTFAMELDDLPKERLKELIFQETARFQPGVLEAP

COCCN[C@H]1CC[C@H](Nc2cc(-c3csc(NCC4(C#N)CCOCC4)n3)c(Cl)cn2)CC1
Activity [1]: 90%
Activity [2]: 93%
AUC(0-t) [3]: 2010 ng·h/mL
Activity [4]: 98%
Activity [5]: 92%
AUC(0-t) [6]: 591 ng·h/mL
Activity [7]: 70%
GI50 (HL-60): 56 nM
activity at 1 µM [8]: 98%
Activity [9]: 93%
Activity [10]: 92%
Tmax [11]: 2 h
Activity [12]: 95%
Activity [13]: 100%
Activity [14]: 99%
Activity [15]: 100%
Activity [16]: 97%
AUC(0-t) [17]: 1780 ng·h/mL
Activity [18]: 96%
Activity [19]: 100%
Activity [20]: 93%
